According to ChEMBL document CHEMBL4007505 (J Med Chem, 2017):
pEC50, pIC50, pKi: −log10 of the molar value. Calls of active or inactive are those of the source. The rule behind the calls is not given here.

How the values were obtained:
Adenosine receptor A3 [1] = biological target: T1, Adenosine receptor A3 (Homo sapiens, UniProt P0DMS8); experiment: Displacement of [125I]N6-(4-amino-3-iodobenzyl)adenosine-5'-N-methyluronamide from human A3AR expressed in HEK293T cells pre-incubated for 10 mins before radioligand addition and measured 90 mins after radioligand addition by micro beta scintillation counting analysis relative to control; type: cell-based, HEK-293T
T1 sequence (P0DMS8 whole entry): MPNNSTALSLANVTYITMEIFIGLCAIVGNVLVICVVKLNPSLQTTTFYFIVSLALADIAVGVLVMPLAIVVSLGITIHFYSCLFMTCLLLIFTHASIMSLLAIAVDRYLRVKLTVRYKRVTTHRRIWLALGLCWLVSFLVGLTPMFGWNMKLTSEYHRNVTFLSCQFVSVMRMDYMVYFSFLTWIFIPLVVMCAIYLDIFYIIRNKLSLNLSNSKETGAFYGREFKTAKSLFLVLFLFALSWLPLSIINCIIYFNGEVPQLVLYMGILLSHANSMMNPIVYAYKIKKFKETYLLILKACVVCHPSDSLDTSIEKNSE

[2] = biological target: T2, Adenosine receptor A3 (Mus musculus) (UniProt Q61618); experiment: Displacement of [125I]N6-(4-amino-3-iodobenzyl)adenosine-5'-N-methyluronamide from mouse A3AR expressed in HEK293T cells at 10 uM pre-incubated for 10 mins before radioligand addition and measured 90 mins after radioligand addition by micro beta scintillation counting analysis relative to control; type: cell-based
T2 sequence (whole entry): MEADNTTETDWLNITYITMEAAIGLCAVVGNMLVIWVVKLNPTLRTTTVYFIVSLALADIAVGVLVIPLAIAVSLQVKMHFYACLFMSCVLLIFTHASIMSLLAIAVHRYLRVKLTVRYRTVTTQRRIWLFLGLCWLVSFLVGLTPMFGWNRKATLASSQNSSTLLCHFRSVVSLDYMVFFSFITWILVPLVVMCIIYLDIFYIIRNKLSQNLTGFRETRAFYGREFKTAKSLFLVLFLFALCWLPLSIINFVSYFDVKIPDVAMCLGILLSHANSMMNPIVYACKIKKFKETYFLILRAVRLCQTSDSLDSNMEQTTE

[3] = biological target: T3, Sodium-dependent dopamine transporter (Homo sapiens, UniProt Q01959); experiment: Enhancing of [3H]WIN35,428 binding to recombinant human DAT expressed in HEK293 cell membranes at 10 uM pre-incubated for 10 mins before radioligand addition and measured 90 mins after radioligand addition by micro beta scintillation counting analysis relative to control
T3 sequence (Q01959 whole entry): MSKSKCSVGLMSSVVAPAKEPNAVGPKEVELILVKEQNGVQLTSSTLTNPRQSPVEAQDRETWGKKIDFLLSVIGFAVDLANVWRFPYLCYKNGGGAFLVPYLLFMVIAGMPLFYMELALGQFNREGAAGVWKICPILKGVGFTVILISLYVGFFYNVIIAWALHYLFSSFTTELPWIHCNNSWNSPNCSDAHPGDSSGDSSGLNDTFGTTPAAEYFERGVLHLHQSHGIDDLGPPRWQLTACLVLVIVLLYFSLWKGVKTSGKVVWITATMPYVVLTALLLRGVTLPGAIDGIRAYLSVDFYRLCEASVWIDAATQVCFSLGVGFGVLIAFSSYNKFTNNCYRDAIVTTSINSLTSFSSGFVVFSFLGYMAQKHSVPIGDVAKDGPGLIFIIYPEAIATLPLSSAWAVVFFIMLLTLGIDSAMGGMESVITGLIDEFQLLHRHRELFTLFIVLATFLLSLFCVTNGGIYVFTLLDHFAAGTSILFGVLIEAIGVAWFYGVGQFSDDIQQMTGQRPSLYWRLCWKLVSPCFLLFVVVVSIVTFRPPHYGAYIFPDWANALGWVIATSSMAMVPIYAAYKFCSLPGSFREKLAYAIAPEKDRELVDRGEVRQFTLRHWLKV

[4] = biological target: T3, Sodium-dependent dopamine transporter; experiment: Inhibition of recombinant human DAT expressed in HEK293 cell […] as reduction in [3H]-DA uptake incubated for 22 mins by micro beta scintillation counting analysis
[5] = biological target: T3, Sodium-dependent dopamine transporter; experiment: Inhibition of [3H]WIN35,428 binding to recombinant human DAT expressed in HEK293 cell membranes at 10 uM pre-incubated for 10 mins before radioligand addition and measured 90 mins after radioligand addition by micro beta scintillation counting analysis relative to control
[6] = biological target: T4, Sodium-dependent noradrenaline transporter (Homo sapiens, UniProt P23975); experiment: Enhancing of [3H]mazindol binding to recombinant human NET expressed in HEK293 cell membranes preincubated for 10 mins followed by radioligand addition measured after 90 mins by micro beta scintillation counting analysis
T4 sequence (P23975 whole entry): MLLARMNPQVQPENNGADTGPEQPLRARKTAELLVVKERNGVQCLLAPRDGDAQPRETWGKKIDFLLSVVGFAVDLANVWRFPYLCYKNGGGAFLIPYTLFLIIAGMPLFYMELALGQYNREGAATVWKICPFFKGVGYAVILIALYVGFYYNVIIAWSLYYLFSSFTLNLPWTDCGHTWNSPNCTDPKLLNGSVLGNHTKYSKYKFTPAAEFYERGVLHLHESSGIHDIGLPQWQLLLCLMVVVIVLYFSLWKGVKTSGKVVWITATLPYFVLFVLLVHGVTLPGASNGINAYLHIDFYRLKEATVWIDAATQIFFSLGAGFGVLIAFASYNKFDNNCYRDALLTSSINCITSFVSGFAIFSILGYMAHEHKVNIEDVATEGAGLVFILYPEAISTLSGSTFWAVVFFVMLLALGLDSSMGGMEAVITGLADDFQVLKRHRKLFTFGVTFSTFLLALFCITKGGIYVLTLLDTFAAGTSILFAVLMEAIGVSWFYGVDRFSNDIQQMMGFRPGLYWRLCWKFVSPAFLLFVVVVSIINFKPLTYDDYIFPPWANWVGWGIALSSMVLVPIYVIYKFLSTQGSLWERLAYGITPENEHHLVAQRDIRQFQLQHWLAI

Adenosine receptor A3 [7] = biological target: T5, Adenosine receptor A3 (Mus musculus, UniProt Q61618); experiment: Displacement of [125I]N6-(4-amino-3-iodobenzyl)adenosine-5'-N-methyluronamide from mouse A3AR expressed in HEK293T cells pre-incubated for 10 mins before radioligand addition and measured 90 mins after radioligand addition by micro beta scintillation counting analysis relative to control; type: cell-based
T5 sequence (Q61618 whole entry): T2 sequence (whole entry)

[8] = biological target: T4, Sodium-dependent noradrenaline transporter; experiment: Enhancing of [125I]RTI-55 binding to recombinant human NET expressed in HEK293 cell membranes preincubated for 10 mins followed by radioligand addition measured after 90 mins by micro beta scintillation counting analysis; parameters: concentration or dose not given beside the values
[9] = biological target: T3, Sodium-dependent dopamine transporter; experiment: Enhancing of [3H]mazindol binding to recombinant human DAT expressed in HEK293 cell membranes preincubated for 10 mins followed by radioligand addition measured after 90 mins by micro beta scintillation counting analysis; parameters: concentration or dose not given beside the values
Summary of the method: (§1)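 Membranes of HEK-293 cells stably expressing hDAT, hNET or hSERT. […] Compound preincubated 10 min at room temperature, then [125I]23 (40-80 pM final) or [3H]26 (1-3 nM for DAT and NET, 10-13 nM for SERT) added. Incubated 90 min at room temperature in the dark, then filtered. EC50 or Ki; mean ± SEM.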

[10] = biological target: T3, Sodium-dependent dopamine transporter; experiment: Enhancing of [125I]RTI-55 binding to recombinant human DAT expressed in HEK293 cell membranes preincubated for 10 mins followed by radioligand addition measured after 90 mins by micro beta scintillation counting analysis; parameters: concentration or dose not given beside the values; summary of the method: as §1
[11] = biological target: T4, Sodium-dependent noradrenaline transporter; experiment: Inhibition of recombinant human NET expressed in HEK293 […] assessed as reduction in [3H]-norepinephrine uptake incubated for 22 mins by micro beta scintillation counting analysis
[12] = biological target: T6, Sodium-dependent serotonin transporter (Homo sapiens, UniProt P31645); experiment: Enhancing of [3H]mazindol binding to recombinant human SERT expressed in HEK293 cell membranes preincubated for 10 mins followed by radioligand addition measured after 90 mins by micro beta scintillation counting analysis
Target sequence in this assay (P31645 whole entry): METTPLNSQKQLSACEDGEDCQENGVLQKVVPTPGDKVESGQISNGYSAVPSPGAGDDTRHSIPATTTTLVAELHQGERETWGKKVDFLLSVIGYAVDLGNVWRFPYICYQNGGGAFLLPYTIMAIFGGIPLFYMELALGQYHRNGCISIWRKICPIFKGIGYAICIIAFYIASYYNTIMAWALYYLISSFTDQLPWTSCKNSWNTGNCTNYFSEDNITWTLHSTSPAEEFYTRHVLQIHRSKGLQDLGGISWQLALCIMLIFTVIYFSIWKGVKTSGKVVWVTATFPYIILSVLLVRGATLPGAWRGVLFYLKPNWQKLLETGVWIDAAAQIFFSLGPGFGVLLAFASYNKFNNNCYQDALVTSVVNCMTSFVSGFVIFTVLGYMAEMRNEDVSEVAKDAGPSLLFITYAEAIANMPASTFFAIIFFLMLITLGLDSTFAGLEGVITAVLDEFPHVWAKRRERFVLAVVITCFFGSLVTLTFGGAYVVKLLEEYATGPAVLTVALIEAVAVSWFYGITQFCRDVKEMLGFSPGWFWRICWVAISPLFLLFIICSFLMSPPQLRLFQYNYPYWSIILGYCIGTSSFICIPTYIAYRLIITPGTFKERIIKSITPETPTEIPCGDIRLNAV

[13] = biological target: T6, Sodium-dependent serotonin transporter; experiment: Enhancing of [125I]RTI-55 binding to recombinant human SERT expressed in HEK293 cell membranes preincubated for 10 mins followed by radioligand addition measured after 90 mins by micro beta scintillation counting analysis
[14] = biological target: T3, Sodium-dependent dopamine transporter; experiment: Enhancing of [3H]WIN35,428 binding to recombinant human DAT expressed in HEK293 cell membranes pre-incubated for 10 mins before radioligand addition and measured 90 mins after radioligand addition by micro beta scintillation counting analysis relative to control

SMILES	pKi (Adenosine receptor A3 [1])	inhibition [2]	Activity [3]	inhibition [5]	pEC50 [14]	also measured
CNc1nc(C#Cc2ccc(Cl)s2)nc2c1ncn2[C@H]1[C@H](O)[C@H](O)[C@]2(C(=O)OCCC3CCCCC3)C[C@H]12	6.11	5%	inactive	–	–	–
CCNc1cc(C#Cc2ccc(Cl)s2)nc2c1ncn2[C@H]1[C@H](O)[C@H](O)[C@]2(C(=O)NC)C[C@H]12	–	–	inactive	–	–	–
CCOC(=O)[C@@]12C[C@@H]1[C@@H](n1cnc3c(NC)nc(C#Cc4ccc(Br)s4)nc31)[C@H](O)[C@@H]2O	8.19	–	430%	inactive	6.40	pKi (Adenosine receptor A3 [7]): 5.74
CNc1nc(C#Cc2ccc(Cl)s2)nc2c1ncn2[C@H]1[C@H](O)[C@H](O)[C@]2(C(=O)NCCN)C[C@H]12	6.81	0%	136%	inactive	< 6.00	–

Continued, in another order:

pKi (Adenosine receptor A3 [1])	inhibition [2]	Activity [3]	inhibition [5]	pEC50 [14]	SMILES	also measured
8.24	–	426%	inactive	–	CCCOC(=O)[C@@]12C[C@@H]1[C@@H](n1cnc3c(NC)nc(C#Cc4ccc(Cl)s4)nc31)[C@H](O)[C@@H]2O	pIC50 [4]: 5.94; Activity [6]: inactive; pKi (Adenosine receptor A3 [7]): 5.55; Activity [8]: 302%; pEC50 ([8]; read-out: EC50): 6.01; Activity [9]: 347%; pEC50 ([9]; read-out: EC50): 6.27; Activity [10]: 461%; pEC50 ([10]; read-out: EC50): 6.53; pIC50 [11]: 5.10; pEC50 [12]: < 5.00; Activity [13]: inactive; pEC50 ([13]; read-out: EC50): < 5.00
–	9%	inactive	–	–	CNc1nc(C#Cc2ccc(Cl)s2)nc2c1ncn2[C@H]1[C@H](O)[C@H](O)[C@]2(C(=O)OCCCc3ccccc3)C[C@H]12	–
7.76	54%	285%	inactive	5.92	CCCCOC(=O)[C@@]12C[C@@H]1[C@@H](n1cnc3c(NC)nc(C#Cc4ccc(Cl)s4)nc31)[C@H](O)[C@@H]2O	–
